# In ChEMBL document CHEMBL1132173, “Novel derivatives of 2-pyridinemethylamine as selective, potent, and orally active agonists at 5-HT1A receptors” (J Med Chem, 1999):
# Assays:
# Rattus norvegicus [1] = experiment: Effective intraperitoneal dose in vivo in rat after 15 mins to induce lower lip retraction; assay type: functional; conditions: ip, 0.25 h
# Method in brief: (§1)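 Observed in 10 min windows centred 15 and 60 min post-dose, 10 s each minute, scoring lower lip retraction present or absent (0–10).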
# [2] = molecular target: T1, 5-hydroxytryptamine receptor 1A (Homo sapiens, UniProt P08908); experiment: In vitro effective concentration required to inhibit forskolin-stimulated cAMP levels in HA7 cells expressing human 5-HT1A receptor; assay type: functional, cell-based
# T1 sequence (P08908 whole entry): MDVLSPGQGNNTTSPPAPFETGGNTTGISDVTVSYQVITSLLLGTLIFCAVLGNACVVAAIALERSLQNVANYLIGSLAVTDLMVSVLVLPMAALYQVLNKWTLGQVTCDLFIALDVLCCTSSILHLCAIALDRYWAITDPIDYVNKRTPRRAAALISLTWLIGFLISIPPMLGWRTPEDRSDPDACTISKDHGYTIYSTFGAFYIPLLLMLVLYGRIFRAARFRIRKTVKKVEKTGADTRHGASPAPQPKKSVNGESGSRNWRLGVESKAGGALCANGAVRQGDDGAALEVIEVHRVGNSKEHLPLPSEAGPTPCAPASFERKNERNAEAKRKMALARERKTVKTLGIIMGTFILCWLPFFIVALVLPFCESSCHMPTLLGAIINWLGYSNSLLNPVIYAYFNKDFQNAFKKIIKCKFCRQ
# Method in brief: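 HeLa HA7 cells stably expressing human 5-HT1A, at 80–90% confluency, antibiotic-free for 24 h. Preincubated 10 min at RT in DMEM/10 mM Hepes, then drug at 0.1 nM–100 µM with 100 µM forskolin and 100 µM IBMX for 10 min at RT. Stopped with 0.1 N HCl; cAMP by radioimmunoassay as % of forskolin control; pEC50.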
# Rattus norvegicus [3] = experiment: Induction of lower lip retraction in rat 60 min after administration, effective peroral dose determined in vivo; assay type: functional; conditions: po, 1 h; method in brief: as §1
# [4] = molecular target: T2, 5-hydroxytryptamine receptor 1A (Rattus norvegicus, UniProt P19327); experiment: Binding affinity towards 5-hydroxytryptamine 1A receptor in rat cortex using [3H]8-OH-DPAT as a radioligand
# T2 sequence (P19327 whole entry): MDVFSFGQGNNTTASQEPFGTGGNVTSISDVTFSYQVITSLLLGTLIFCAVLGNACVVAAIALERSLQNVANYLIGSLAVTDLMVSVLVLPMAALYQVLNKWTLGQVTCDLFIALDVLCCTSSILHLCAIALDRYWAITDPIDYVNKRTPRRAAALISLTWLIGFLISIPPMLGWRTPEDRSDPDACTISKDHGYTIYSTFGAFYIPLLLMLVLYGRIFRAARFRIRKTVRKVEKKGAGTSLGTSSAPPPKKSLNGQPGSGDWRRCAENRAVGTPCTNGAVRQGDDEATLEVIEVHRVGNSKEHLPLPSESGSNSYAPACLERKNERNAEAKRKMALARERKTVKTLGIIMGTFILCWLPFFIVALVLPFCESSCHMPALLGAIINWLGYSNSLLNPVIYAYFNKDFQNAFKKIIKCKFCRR
# Method in brief: (§2)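 Rat tissue membranes, competition against radioligand at 23 °C. Nonspecific binding: 5-HT for 5-HT1A (30 min), (+)-butaclamol for D2 (60 min), phentolamine for α1 (30 min). Tris HCl 50 mM pH 7.4 buffers. Filtration through glass-fibre filters, then scintillation counting. Run in triplicate; IC50 by nonlinear regression; Ki by Cheng–Prusoff; mean pKi of three determinations.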
# Rattus norvegicus [5] = experiment: Effective intraperitoneal dose in vivo in rat after 60 mins to induce lower lip retraction; assay type: functional; conditions: ip, 1 h; method in brief: as §1
# [6] = molecular target: T3, Adrenergic receptor alpha-1 (Rattus norvegicus, UniProt P15823+P23944+P43140); experiment: Binding affinity towards Alpha-1 adrenergic receptor using prazosin as a radioligand in rat cortex; method in brief: as §2
# T3 sequence (P15823 whole entry): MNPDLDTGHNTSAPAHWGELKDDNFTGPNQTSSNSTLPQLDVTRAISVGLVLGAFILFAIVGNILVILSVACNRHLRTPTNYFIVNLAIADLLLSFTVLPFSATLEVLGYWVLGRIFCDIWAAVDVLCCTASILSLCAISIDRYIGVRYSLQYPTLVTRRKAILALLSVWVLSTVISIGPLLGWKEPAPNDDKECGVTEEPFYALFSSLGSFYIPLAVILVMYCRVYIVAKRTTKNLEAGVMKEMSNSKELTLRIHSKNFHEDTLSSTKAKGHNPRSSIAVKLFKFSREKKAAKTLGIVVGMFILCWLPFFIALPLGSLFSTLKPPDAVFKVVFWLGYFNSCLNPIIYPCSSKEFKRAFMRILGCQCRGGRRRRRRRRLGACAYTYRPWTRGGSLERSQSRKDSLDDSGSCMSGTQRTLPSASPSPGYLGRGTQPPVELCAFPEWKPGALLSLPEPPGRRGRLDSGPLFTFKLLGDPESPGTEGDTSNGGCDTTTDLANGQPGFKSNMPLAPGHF
# T3 sequence (P23944 whole entry): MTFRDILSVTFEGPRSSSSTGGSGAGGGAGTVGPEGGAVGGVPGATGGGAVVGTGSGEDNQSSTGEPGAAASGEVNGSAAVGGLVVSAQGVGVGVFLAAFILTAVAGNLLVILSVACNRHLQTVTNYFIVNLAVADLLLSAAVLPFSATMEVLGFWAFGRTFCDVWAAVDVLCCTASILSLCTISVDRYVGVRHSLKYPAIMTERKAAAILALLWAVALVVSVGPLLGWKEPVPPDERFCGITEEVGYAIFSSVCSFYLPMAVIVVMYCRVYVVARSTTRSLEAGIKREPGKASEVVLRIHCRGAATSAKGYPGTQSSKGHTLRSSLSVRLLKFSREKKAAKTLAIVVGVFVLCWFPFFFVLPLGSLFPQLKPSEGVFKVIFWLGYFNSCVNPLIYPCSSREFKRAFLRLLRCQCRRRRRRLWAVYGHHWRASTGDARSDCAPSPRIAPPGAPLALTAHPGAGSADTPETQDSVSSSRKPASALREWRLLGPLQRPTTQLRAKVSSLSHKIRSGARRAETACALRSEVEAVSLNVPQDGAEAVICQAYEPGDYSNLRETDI
# T3 sequence (P43140 whole entry): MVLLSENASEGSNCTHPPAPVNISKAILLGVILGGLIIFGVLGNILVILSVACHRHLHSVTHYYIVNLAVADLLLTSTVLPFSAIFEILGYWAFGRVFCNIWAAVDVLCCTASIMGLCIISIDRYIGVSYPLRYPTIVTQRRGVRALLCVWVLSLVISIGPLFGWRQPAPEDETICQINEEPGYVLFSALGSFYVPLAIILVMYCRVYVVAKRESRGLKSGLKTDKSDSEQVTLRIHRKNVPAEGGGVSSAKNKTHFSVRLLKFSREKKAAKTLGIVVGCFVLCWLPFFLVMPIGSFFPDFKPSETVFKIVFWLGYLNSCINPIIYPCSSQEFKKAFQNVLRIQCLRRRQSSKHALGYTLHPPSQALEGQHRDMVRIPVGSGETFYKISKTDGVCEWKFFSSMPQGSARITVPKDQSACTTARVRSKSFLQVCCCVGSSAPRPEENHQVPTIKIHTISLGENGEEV
# D(2) dopamine receptor = D(2) dopamine receptor (Rattus norvegicus, UniProt P61169); experiment: Binding affinity towards Dopamine receptor D2 in rat striatum using YM-09151-2 as a radioligand; assay type: tissue-based; method in brief: as §2
# Chain of D(2) dopamine receptor (P61169 whole entry): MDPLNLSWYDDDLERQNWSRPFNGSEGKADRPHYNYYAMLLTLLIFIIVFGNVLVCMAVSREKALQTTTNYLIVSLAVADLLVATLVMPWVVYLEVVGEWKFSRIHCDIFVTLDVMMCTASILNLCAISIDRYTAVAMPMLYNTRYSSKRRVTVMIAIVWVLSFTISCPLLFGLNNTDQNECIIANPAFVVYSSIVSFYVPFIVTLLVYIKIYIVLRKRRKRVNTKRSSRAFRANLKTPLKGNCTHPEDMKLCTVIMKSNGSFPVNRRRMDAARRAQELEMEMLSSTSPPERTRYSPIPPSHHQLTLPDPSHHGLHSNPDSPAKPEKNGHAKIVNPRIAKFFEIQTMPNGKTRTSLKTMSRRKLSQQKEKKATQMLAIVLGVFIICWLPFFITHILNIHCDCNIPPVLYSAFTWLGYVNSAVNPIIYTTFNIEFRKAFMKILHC
Structure (SMILES),ED50 (Rattus norvegicus [1]),EC50 [2],ED50 (Rattus norvegicus [3]),Ki [4],ED50 (Rattus norvegicus [5]),Log Ki [6],Ki (D(2) dopamine receptor)
CCNc1cccc(CNCC2(F)CCN(C(=O)c3ccc(F)c(Cl)c3)CC2)n1,0.11 mg/kg,13.2 nM,0.32 mg/kg,,,,
O=C(c1ccc(Cl)c(Cl)c1)N1CCC(CNCc2cccc(-n3cccn3)n2)CC1,,30.9 nM,,,,,
Cc1cc(CNCC2(F)CCN(C(=O)c3ccc(F)c(Cl)c3)CC2)nc(N(C)C)c1,0.32 mg/kg,33.1 nM,0.89 mg/kg,0.562 nM,,,
O=C(c1ccc(Cl)c(Cl)c1)N1CCC(CNCc2cccc(-c3cnco3)n2)CC1,,2 nM,,,,,
N#CC1(CNCc2cccc(-n3cccn3)n2)CCN(C(=O)c2ccc(Cl)c(Cl)c2)CC1,,162 nM,,6.92 nM,,,
O=C(c1ccc(Cl)c(Cl)c1)N1CCC(CNCc2cccc(N3CCC3)n2)CC1,,7.08 nM,,,,,
Cc1ccc(CNCC2(F)CCN(C(=O)c3ccc(F)c(Cl)c3)CC2)nc1-n1cccn1,0.32 mg/kg,14.8 nM,1.3 mg/kg,0.447 nM,,,
O=C(c1ccc(Cl)c(Cl)c1)N1CCC(CNCc2cccc(-c3ccco3)n2)CC1,,5.25 nM,,,,,
Cc1ccc(CNCC2(F)CCN(C(=O)c3ccc(F)c(Cl)c3)CC2)nc1-c1cc[nH]n1,0.32 mg/kg,2.75 nM,0.89 mg/kg,2.19 nM,,,
O=C(c1ccc(Cl)c(Cl)c1)N1CCC(CNCc2cccc(-c3cccs3)n2)CC1,,5.75 nM,,,,,
CN(C)c1cccc(CNCC2(F)CCN(C(=O)c3cccc(Cl)c3)CC2)n1,0.08 mg/kg,10 nM,0.32 mg/kg,0.0977 nM,0.11 mg/kg,-6.81,617 nM
O=C(c1ccc(Cl)c(Cl)c1)N1CCC(CNCc2ncccc2F)CC1,,,,15.1 nM,,,
CN(C)c1cccc(CNCC2CCN(C(=O)c3ccc(Cl)c(Cl)c3)CC2)n1,,20.4 nM,,,,,
O=C(c1ccc(Cl)c(Cl)c1)N1CC=C(CNCc2cccc(-n3cccn3)n2)CC1,,269 nM,,6.03 nM,,,
CCc1ccc(CNCC2(F)CCN(C(=O)c3ccc(F)c(Cl)c3)CC2)nc1,1.3 mg/kg,407 nM,1.8 mg/kg,8.91 nM,,,
CC(C)c1ccc(CNCC2(F)CCN(C(=O)c3ccc(F)c(Cl)c3)CC2)nc1,,,,35.5 nM,,,
CNc1cccc(CNCC2(F)CCN(C(=O)c3ccc(Cl)c(Cl)c3)CC2)n1,0.11 mg/kg,6.61 nM,0.32 mg/kg,,0.23 mg/kg,-6.92,
O=C(c1ccc(F)c(Cl)c1)N1CCC(F)(CNCc2cccc(-n3cccn3)n2)CC1,0.32 mg/kg,12.3 nM,1.3 mg/kg,0.49 nM,,,
COC1(CNCc2cccc(-n3cccn3)n2)CCN(C(=O)c2ccc(Cl)c(Cl)c2)CC1,,,,30.2 nM,,,

Structure (SMILES),ED50 (Rattus norvegicus [1]),EC50 [2],ED50 (Rattus norvegicus [3]),Ki [4],ED50 (Rattus norvegicus [5]),Log Ki [6],Ki (D(2) dopamine receptor)
O=C(c1ccc(Cl)c(Cl)c1)N1CCC(O)(CNCc2cccc(-n3cccn3)n2)CC1,,39.8 nM,,1.62 nM,,,
CNc1cccc(CNCC2CCN(C(=O)c3ccc(Cl)c(Cl)c3)CC2)n1,,21.9 nM,,,,,
CCN(CC)c1nc(CNCC2(F)CCN(C(=O)c3ccc(F)c(Cl)c3)CC2)ccc1C,0.32 mg/kg,28.8 nM,0.11 mg/kg,1.38 nM,,,
O=C(c1ccc(Cl)c(Cl)c1)N1CCC(CF)(CNCc2cccc(-n3cccn3)n2)CC1,,309 nM,,9.12 nM,,,
O=C(c1ccc(Cl)c(Cl)c1)N1CCC(CNCc2cccc(-c3cc[nH]n3)n2)CC1,,3.02 nM,,,,,
CC1(CNCc2cccc(-n3cccn3)n2)CCN(C(=O)c2ccc(Cl)c(Cl)c2)CC1,,,,37.2 nM,,,
CNc1cccc(CNCC2(F)CCN(C(=O)c3ccc(F)c(Cl)c3)CC2)n1,0.11 mg/kg,12.6 nM,0.32 mg/kg,,,,
Cc1ccc(CNCC2(F)CCN(C(=O)c3ccc(F)c(Cl)c3)CC2)nc1N(C)C,0.04 mg/kg,3.72 nM,0.08 mg/kg,,,,
O=C(c1ccc(Cl)c(Cl)c1)N1CCC(F)(CNCc2cccc(N3CCC3)n2)CC1,0.32 mg/kg,10.7 nM,0.45 mg/kg,0.2 nM,0.45 mg/kg,-6.35,309 nM
Cc1ccc(N(C)C)nc1CNCC1(F)CCN(C(=O)c2ccc(F)c(Cl)c2)CC1,0.63 mg/kg,47.9 nM,1.3 mg/kg,0.468 nM,,,
O=C(c1ccc(Cl)c(Cl)c1)N1CCC(CNCc2cccc(-c3nccs3)n2)CC1,,5.01 nM,,,,,
O=C(c1ccc(Cl)c(Cl)c1)N1CCC(F)(CNCc2cccc(-c3nccs3)n2)CC1,0.45 mg/kg,22.9 nM,1.3 mg/kg,0.794 nM,0.89 mg/kg,-6.26,3390 nM
O=C(c1ccc(F)c(Cl)c1)N1CCC(F)(CNCc2cccc(-c3cc[nH]n3)n2)CC1,0.32 mg/kg,0.724 nM,0.32 mg/kg,,,,
O=C(c1ccc(Cl)c(Cl)c1)N1CCC(F)(CNCc2ccccn2)CC1,0.11 mg/kg,,,5.13 nM,,,
CN(C)c1cccc(CNCC2(F)CCN(C(=O)c3ccc(Cl)c(Cl)c3)CC2)n1,0.62 mg/kg,2.95 nM,0.32 mg/kg,,0.45 mg/kg,-6.76,
CCNc1nc(CNCC2(F)CCN(C(=O)c3ccc(F)c(Cl)c3)CC2)ccc1C,0.08 mg/kg,8.32 nM,0.45 mg/kg,0.148 nM,,,
Cc1ccc(CNCC2(F)CCN(C(=O)c3ccc(Cl)c(Cl)c3)CC2)nc1,,20.9 nM,0.62 mg/kg,,,,
Cc1ccc(CNCC2(F)CCN(C(=O)c3ccc(F)c(Cl)c3)CC2)nc1 [BEFIRADOL],0.08 mg/kg,,0.11 mg/kg,,,,
